Active and inactive are the calls of the source. The rule behind the calls is not given here.
Experiments:
[1] = test system: Rattus norvegicus; assay: Antiinflammatory activity in rat assessed as inhibition of adjuvant-induced arthritis administered for 9 days into foot pad 14 days after adjuvant challenge measured on day 22 by mercury displacement analysis; type: functional
In short: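 Oral dosing in groups of six rats with established adjuvant arthritis (Mycobacterium butyricum in mineral oil, injected into left hind foot pad). Treatment ran from day 14 to day 22 (9 po administrations). Injected-paw volume was measured by mercury displacement. A decrease of 0.5 ml or more counted as a therapeutic effect. ED50 was derived by probit analysis of responder counts. Maximum screening dose was 100 mg/kg.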

[2] = Therapeutic index, ratio of UD50 for 8 hrs starved po dosed Charles River rat to ED50 for rat assessed as inhibition of adjuvant-induced arthritis; type: organism-based; details: in vivo, read-out: TI
In short: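 Ratio of UD50 to ED50. UD50 came from starved (8 hr) male Charles River rats dosed orally and was calculated graphically. ED50 came from the 9-dose oral adjuvant-arthritis therapeutic test (day 14–22, mercury-displacement paw volume, ≥0.5 ml decrease as responder) and was derived by probit analysis.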

[3] = Gastrointestinal toxicity in 8 hrs starved po dosed Charles River rat assessed as ulcerogenic effect after 18 hrs; type: organism-based; details: in vivo, read-out: UD50
In short: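 Acute ulcerogenicity in male Charles River rats (180–200 g), housed in individual cages and starved 8 hr before oral dosing. UD50 was calculated graphically.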

[4] = test system: Rattus norvegicus; assay: Antiinflammatory activity in po dosed rat assessed as inhibition of carrageenin-induced paw edema; type: functional
[5] = test system: Rattus norvegicus; assay: Antiinflammatory activity in rat assessed as inhibition of adjuvant-induced arthritis at 25 mg/kg administered for 9 days into foot pad 14 days after adjuvant challenge measured on day 22 by mercury displacement analysis; type: functional, organism-based; parameters: dose 25 mg/kg
In short: (§1)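 Therapeutic test in groups of six rats with adjuvant arthritis (Mycobacterium butyricum in mineral oil, left hind foot pad). Oral treatment ran from day 14 to day 22 (9 po doses). Injected-paw volume was measured by mercury displacement. Rats whose paw shrank by 0.5 ml or more were scored as showing a therapeutic effect; smaller changes counted as negative.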

[6] = test system: Rattus norvegicus; assay: Antiinflammatory activity in rat assessed as inhibition of adjuvant-induced arthritis at 20 mg/kg administered for 9 days into foot pad 14 days after adjuvant challenge measured on day 22 by mercury displacement analysis; type: functional, organism-based; parameters: dose 20 mg/kg; in short: as §1
[7] = test system: Rattus norvegicus; assay: Antiinflammatory activity in rat assessed as inhibition of adjuvant-induced arthritis at 50 mg/kg administered for 9 days into foot pad 14 days after adjuvant challenge measured on day 22 by mercury displacement analysis; type: functional, organism-based; parameters: dose 50 mg/kg; in short: as §1

Row | SMILES | ED50 [1] | further results
1 | CCCC1(CC(=O)O)OCCc2c1[nH]c1c(C)cccc21 (centres undefined) | 11.8 mg/kg | –
2 | CCC1(CC(=O)O)OCCc2c1[nH]c1c(C3CC3)cccc21 (centres undefined) | 1 mg/kg | –
3 | CCC1(CC(=O)O)OCCc2c1[nH]c1cc(C(F)(F)F)ccc21 (centres undefined) | 1.2 mg/kg | –
4 | CCc1cccc2c3c([nH]c12)C(CC)(CC(=O)O)OCC3 (centres undefined) [ETODOLAC] | 0.7 mg/kg | selectivity ratio [2]: 85; TD50 at 18 h [3]: 60 mg/kg
5 | CCC1(CC(=O)O)OCCc2c1[nH]c1cccc(Cl)c21 (centres undefined) | 7 mg/kg | –
6 | CCCCC1C(=O)N(c2ccccc2)N(c2ccccc2)C1=O [PHENYLBUTAZONE] | 5.4 mg/kg | TD50 at 18 h [3]: 100 mg/kg
7 | CCC1(CC(=O)O)OCCc2c1[nH]c1c(C)cccc21 (centres undefined) | 4.3 mg/kg | –
8 | CCC1(CC(=O)O)OCCc2c1[nH]c1c(C)c(F)ccc21 (centres undefined) | 0.9 mg/kg | selectivity ratio [2]: 29; TD50 at 18 h [3]: 26 mg/kg; ED30 [4]: 37 mg/kg
9 | CCCc1cccc2c3c([nH]c12)C(CCC)(CC(=O)O)OCC3 (centres undefined) | 6 mg/kg | –
10 | CCC1(CC(=O)O)OCCc2c1[nH]c1c(C3CCCC3)cccc21 (centres undefined) | > 5 mg/kg | –
11 | CCC1(CC(=O)O)OCCc2c1[nH]c1ccc(F)cc21 (centres undefined) | 5 mg/kg | –
12 | CCCC1(CC(=O)O)OCCc2c1[nH]c1ccc(C)cc21 (centres undefined) | – | inhibition [5]: inactive
13 | CCCC1(CC(=O)O)OCCc2c1[nH]c1cccc(Cl)c21 (centres undefined) | > 25 mg/kg | –
14 | CCC1(CC(=O)O)OCCc2c1[nH]c1c(OC)cccc21 (centres undefined) | – | Activity [5]: inactive
15 | CCC1(CC(=O)O)OCCc2c1[nH]c1c(C(C)C)cccc21 (centres undefined) | 1.6 mg/kg | –
16 | CCCC1(CC(=O)O)OCCc2c1[nH]c1cccc(C)c21 (centres undefined) | 10 mg/kg | –
17 | CCC1(CC(=O)O)OCCc2c1[nH]c1c(C(C)(C)C)cccc21 (centres undefined) | 1.9 mg/kg | –
18 | CCC1(CC(=O)O)OCCc2c1[nH]c1cccc(C)c21 (centres undefined) | 11 mg/kg | –
19 | CCC1(CC(=O)O)OCCc2c1[nH]c1ccc(Br)cc21 (centres undefined) | – | inhibition [5]: inactive
20 | CCC1(CC(=O)O)OCCc2c1[nH]c1c(C)ccc(C)c21 (centres undefined) | 3.2 mg/kg | –

Row | SMILES | ED50 [1] | further results
21 | CCC1(CC(=O)O)OCCc2c1[nH]c1cc(Cl)ccc21 (centres undefined) | 3.2 mg/kg | –
22 | CCC1(CC(=O)O)OCCc2c1[nH]c1c(Cl)c(C)ccc21 (centres undefined) | 4.1 mg/kg | –
23 | CCC1(CC(=O)O)OCCc2c1[nH]c1c(C3CCCCC3)cccc21 (centres undefined) | > 10 mg/kg | –
24 | CCC1(CC(=O)O)OCCc2c1[nH]c1c(Cl)ccc(Cl)c21 (centres undefined) | 5.5 mg/kg | –
25 | CCCC1(CC(=O)O)OCCc2c1[nH]c1c(CC)cccc21 (centres undefined) | 7.4 mg/kg | –
26 | CCC1(CC(=O)O)OCCc2c1[nH]c1cc(F)ccc21 (centres undefined) | 3 mg/kg | –
27 | COc1ccc2c(c1)c(CC(=O)O)c(C)n2C(=O)c1ccc(Cl)cc1 [INDOMETHACIN] | 0.2 mg/kg | selectivity ratio [2]: 30; TD50 at 18 h [3]: 6 mg/kg; ED30 [4]: 1.3 mg/kg
28 | CCC(C)c1cccc2c3c([nH]c12)C(CC)(CC(=O)O)OCC3 (centres undefined) | 2.6 mg/kg | –
29 | CCCCc1cccc2c3c([nH]c12)C(CC)(CC(=O)O)OCC3 (centres undefined) | – | inhibition [6]: inactive
30 | CCCC1(CC(=O)O)OCCc2c1[nH]c1cc(Cl)ccc21 (centres undefined) | 3.7 mg/kg | –
31 | CCC1(CC(=O)O)OCCc2c1[nH]c1c(Cl)cccc21 (centres undefined) | 2.4 mg/kg | –
32 | CCC1(CC(=O)O)OCCc2c1[nH]c1c(OC)ccc(OC)c21 (centres undefined) | 100 mg/kg | –
33 | CCCC1(CC(=O)O)OCCc2c1[nH]c1cc(OC)ccc21 (centres undefined) | – | inhibition [5]: inactive
34 | CCC1(CC(=O)O)OCCc2c1[nH]c1c(CC(C)C)cccc21 (centres undefined) | 5 mg/kg | –
35 | CCC1(CC(=O)O)OCCc2c1[nH]c1c(C)c(Cl)ccc21 (centres undefined) | 0.6 mg/kg | selectivity ratio [2]: 41; TD50 at 18 h [3]: 25 mg/kg; ED30 [4]: 15 mg/kg
36 | CCC1(CC(=O)O)OCCc2c1[nH]c1c(Cl)c(Cl)ccc21 (centres undefined) | 1.1 mg/kg | –
37 | CCCc1cccc2c3c([nH]c12)C(CC)(CC(=O)O)OCC3 (centres undefined) | 0.4 mg/kg | selectivity ratio [2]: 50; TD50 at 18 h [3]: 20 mg/kg; ED30 [4]: 10 mg/kg
38 | CCCC1(CC(=O)O)OCCc2c1[nH]c1cc(C)ccc21 (centres undefined) | – | inhibition [7]: inactive
39 | CCCC1(CC(=O)O)OCCc2c1[nH]c1c(C)c(Cl)ccc21 (centres undefined) | 3.4 mg/kg | –
